Laboratory results taken from the RNAGym collection of RNA variant scans (doi:10.1126/science.aae0568).
This sample holds only a part of the variants without activity.

B1: tRNA (parent)
chain: GUUCCGUUGGCGUAAUGGUAACGCGUCUCCCUCCUAAGGAGAAGACUGCGGGUUCGAGUCCCGUACGGAACG

Variants of: B1
Assay: yeast fitness relative to wild type (ratio to wild type); higher = fitter; tRNA-Arg(CCU), competitive growth, 37 C, YPD
In short: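 Start and end populations of a pooled competition were compared by 100-nucleotide paired-end sequencing of gene amplicons. The Saccharomyces cerevisiae strains carried tRNA-Arg(CCU) gene variants at the native genomic locus, synthesised with a 3% per-site mutation rate at 69 sites, and competed in YPD at 37°C for 24 hours in six parallel replicates. Darwinian fitness relative to wild type was based on the change in genotype frequencies. Genotypes required ≥ 100 starting reads, and estimates < 0.5 were set to 0.5.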
GUUCCGUUGGUGUAAUGGUAACGCGUCUCCUUCCCAAGGAGAAGACUGCGGGUUCGAGUCCCGUACGGUACG [C11U C31U U35C A69U] showed a yeast fitness of at most 0.5. With GUUCCGUUGGUGUAAUGGUAACGCGUCUCCUUCCUAAGGAGAAGACUGCGGGUUCGAGUCCCGAACGGAGCG [C11U C31U U64A A70G] the yeast fitness was at most 0.5. Variant GUUCCGUUGGUGUAAUGGUAACGCGUCUCCCUGCUAUGGAGAAGACUGCGGGUUCGAGUCCCGUACGGAACG [C11U C33G A37U] has a yeast fitness of at most 0.5. In the case of GUUCCGUUGGUGUAAUGGUAACGCGUCUCCCUUCUGAGAAGAAAACUGCGGGUUCGAGUCCCGUACGGAACG [C11U C33U A36G G39A G44A], the yeast fitness is reported as at most 0.5. With GUUCCGUUGGUGUAAUGGUAACGCGUCUCCCUCAUAAGGAGAAGACUGCGGGUUCGAGUCCCGUACGGAACG [C11U C34A] the yeast fitness was 0.758. GUUCCGUUGGUGUAAUGGUAACGCGUCUCCCUCGUAAGGAGAAGACUGCGGGUUCGAGUCCCGUACGGCACG [C11U C34G A69C] gave a yeast fitness of 0.535. In the case of GUUCCGUUGGUGUAAUGGUAACGCGUCUCCCUCCUAAGGAGAAGAGUGCGGGUUCGAGUCUCGUACGGAACG [C11U C46G C61U], the yeast fitness is reported as 0.596. In the case of GUUCCGUUGGUGUAAUGGUAACGCGUCUCCCUCCUAAGGAGAAGAGUGCGAGUUUGAGUCCCUUACGGAACG [C11U C46G G51A C55U G63U], the yeast fitness is reported as at most 0.5. GUUCCGUUGGUGUAAUGGUAACGCGUCUCCCUCCUAAGGAGAAGAUUGCGGGUUCGAGUCCCGUUCGGUACG [C11U C46U A65U A69U] showed a yeast fitness of 0.54. In the case of GUUCCGUUGGUGUAAUGGUAACGCGUCUCCCUCCUAAGGAGAAGACUGAGGGUUCGCGUCCCGUACGGAACG [C11U C49A A57C], the yeast fitness is reported as at most 0.5. In the case of GUUCCGUUGGUGUAAUGGUAACGCGUCUCCCUCCUAAGGAGAAGACUGGGGGUUCGAGUCCUGUACGGAACG [C11U C49G C62U], the yeast fitness is reported as at most 0.5. Work on GUUCCGUUGGUGUAAUGGUAACGCGUCUCCCUCCUAAGGAGAAGACUGUGGGUUCAAGUCCCGUCCGGAACG [C11U C49U G56A A65C] yielded a yeast fitness of at most 0.5. GUUCCGUUGGUGUAAUGGUAACGCGUCUCCCUCCUAAGGAGAAGACUGCGGGUUAGAGUCCCGUACGGAACG [C11U C55A] gave a yeast fitness of 0.678. GUUCCGUUGGUGUAAUGGUAACGCGUCUCCCUCCUAAGGAGAAGACUGCGGGUUAGAGUCCCGUAAGGAACG [C11U C55A C66A] gave a yeast fitness of at most 0.5. Variant GUUCCGUUGGUGUAAUGGUAACGCGUCUCCCUCCUAAGGAGAAGACUGCGGGUUUGAGUCCCGUACGGAACG [C11U C55U] has a yeast fitness of 0.8. Variant GUUCCGUUGGUGUAAUGGUAACGCGUCUCCCUCCUAAGGAGAAGACUGCGGGUUUGAGCCCCGUCCGGAACG [C11U C55U U59C A65C] has a yeast fitness of at most 0.5. In the case of GUUCCGUUGGUGUAAUGGUAACGCGUCUCCCUCCUAAGGAGAAGACUGCGGGUUCGAGUCUCGUCCGGAACG [C11U C61U A65C], the yeast fitness is reported as at most 0.5. In the case of GUUCCGUUGGUGUAAUGGUAACGCGUCUCCCUCCUAAGGAGAAGACUGCGGGUUCGAGUCCCGUAGGGUACG [C11U C66G A69U], the yeast fitness is reported as 0.555. In the case of GUUCCGUUGGUGUAAUGGUAACGCGUCUCCCUCCUAAGGAGAAGACUGCGGGUUCGAGUCCCGUAUGGGACG [C11U C66U A69G], the yeast fitness is reported as 0.639. GUUCCGUUGGUAUAAUGGUAACGCGUCUCCUUCCUAAGGAGAAGACUGCGGGUUCGAGUCCCGUACGGAACG [C11U G12A C31U] gave a yeast fitness of 0.532. Work on GUUCCGUUGGUAUAAUGGUAACGCGUCUCCCUCCUAAGGAGAAGACUGCGCGUUCGAGUCCUGUACGGAACG [C11U G12A G51C C62U] yielded a yeast fitness of at most 0.5. Variant GUUCCGUUGGUCUAAUGGUAACGCGUCUCCCUCCUAAGGAGAAGACUGCGGGUUCGAGUCCCGUACGGAACG [C11U G12C] has a yeast fitness of 0.75. GUUCCGUUGGUGUAAUAGUAACGCGUCUCCCUCCUAAGGCGAAGACUGCGGGUUCGAGUCCCGUACGGAACG [C11U G17A A40C] showed a yeast fitness of at most 0.5. With GUUCCGUUGGUGUAAUAGUAACGCGUCUACCUCCUAAGGAGAAGACUGCGGGUUCGAGUCCCGUACGGAACG [C11U G17A C29A] the yeast fitness was at most 0.5. GUUCCGUUGGUGUAAUCGUAUCGCGUCUCCCUCCUAAGGAGAAGACUGCGGGUUCAAGUCCCGUACGGAACG [C11U G17C A21U G56A] gave a yeast fitness of at most 0.5. For GUUCCGUUGGUGUAAUCGUAACGCGUCUCCCUCCUAAGGAGAAGACUGCGGGUUCGAGUCCUGUACGGUACG [C11U G17C C62U A69U], the yeast fitness was 0.567. For GUUCCGUUGGUGUAAUCGUAACGCGUCUCCCACCUAAGGAGAAGAAUGCGGGUUCGAGUCCCGUACGGAACG [C11U G17C U32A C46A], the yeast fitness was at most 0.5. GUUCCGUUGGUGUAAUGAUAACGCGUCUCCCUCCUUAGGAGAAGACUGCGGGUUCGAGUCCCGUACGGAACG [C11U G18A A36U] showed a yeast fitness of at most 0.5. Variant GUUCCGUUGGUGUAAUGAUAACGCGUCUCCCUCCUUAGGAGAAGACUCUGGGUUCGAGUCCCGUACGGAACG [C11U G18A A36U G48C C49U] has a yeast fitness of 0.558. In the case of GUUCCGUUGGUGUAAUGAUAACGCGUCUCCCUCCUAAGGAGAAGACUACGGGUUCGAGUCCCGUACCGAACG [C11U G18A G48A G67C], the yeast fitness is reported as at most 0.5. For GUUCCGUUGGUGUAAUGCUAGCGCGUCUCCCUCCUAAGGAGAAGACUGCGGGUUCGAGUCCCGUACGGAACG [C11U G18C A21G], the yeast fitness was 0.571. With GUUCCGUUGGUGUAAUGCUAACGCGUCUCCCUCCUAAGGCGAAGACUGCGGGUUCGAGUCCCAUACGGAACG [C11U G18C A40C G63A] the yeast fitness was at most 0.5. GUUCCGUUGGUGUAAUGCUAACGCGUCUCCUUCCUAAGGAGAAGACUGCGGGUUCGAGUCCCGUACGGAACG [C11U G18C C31U] gave a yeast fitness of at most 0.5. Variant GUUCCGUUGGUGUAAUGCUAACGCGUCUCCUUCCUAAGGAGAAGACUGCGGGUUCGAGUCCUGUACGGAACG [C11U G18C C31U C62U] has a yeast fitness of at most 0.5. In the case of GUUCCGUUGGUGUAAUGGUAACACGUCUCCCUCCCAAGGAGAAGACUGCGGGUUCGAGUCCCGUACGGAACG [C11U G23A U35C], the yeast fitness is reported as 0.573. GUUCCGUUGGUGUAAUGGUAACCCGUAUCCCUCCUAAGGAGAAGACUGCGGGUUCGAGUCCCGUACGGUACG [C11U G23C C27A A69U] showed a yeast fitness of at most 0.5. With GUUCCGUUGGUGUAAUGGUAACCCGUCUCCCUCCUAAGGAAAAGACUGCGGGUUCGAGUCCAGUACGGAACG [C11U G23C G41A C62A] the yeast fitness was at most 0.5. Variant GUUCCGUUGGUGUAAUGGUAACGCGUCUCCCUCCUAAGAAGAAGACUGCGGGUUCGAGUCCCGUACGGAACG [C11U G39A] has a yeast fitness of 0.947.
